Experimental data reported in ChEMBL document CHEMBL3244142, “Antifungal properties of 2-bromo-3-fluorosuccinic acid esters and related compounds” (1977).
≈ marks a conversion by molar mass, not a printed value. Calls of active or inactive are those of the source. No cut-off for these calls is given here.

Assays:
[1] = tested on: Trichophyton mentagrophytes; test: Antifungal activity against Trichophyton mentagrophytes ATCC 9129 at <100 ug/ml at pH 5.6 after 5 days in presence of 10% beef serum; type: functional, organism-based
In short: (§1)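 Agar-dilution MIC in Sabouraud dextrose agar at pH 5.6 or 7.0, with or without 10% beef serum. Plates were incubated at 28 °C for 5 days. MIC is the lowest concentration (µg/mL) giving 100% inhibition. Steps were 1 µg/mL up to 10, 2 µg/mL from 10–20, and 10 µg/mL from 20–100; 100 µg/mL was the top level, and no inhibition there is scored as >100.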

Mucor mucedo [2] = test: Antifungal activity against Mucor mucedo ATCC 7941 at <100 ug/ml at pH 7 after 20 h in absence of 10% beef serum
Aspergillus niger [3] = test: Antifungal activity against Aspergillus niger ATCC 1004 at <100 ug/ml at pH 7 after 5 days in presence of 10% beef serum; type: functional, organism-based; in short: as §1
Candida albicans [4] = test: Antifungal activity against Candida albicans ATCC 10231 at <100 ug/ml at pH 5.6 after 20 h in absence of 10% beef serum
[5] = tested on: Trichophyton mentagrophytes; test: Antifungal activity against Trichophyton mentagrophytes ATCC 9129 at <100 ug/ml at pH 5.6 after 5 days in absence of 10% beef serum; type: functional, organism-based; in short: as §1
Aspergillus niger [6] = test: Antifungal activity against Aspergillus niger ATCC 1004 at <100 ug/ml at pH 5.6 after 5 days in absence of 10% beef serum; type: functional, organism-based; in short: as §1
Candida albicans [7] = test: Antifungal activity against Candida albicans ATCC 10231 at <100 ug/ml at pH 7 after 20 h in absence of 10% beef serum
Candida albicans [8] = test: Antifungal activity against Candida albicans ATCC 10231 at <100 ug/ml at pH 5.6 after 20 h in presence of 10% beef serum
Aspergillus niger [9] = test: Antifungal activity against Aspergillus niger ATCC 1004 at <100 ug/ml at pH 7 after 5 days in absence of 10% beef serum; type: functional, organism-based; in short: as §1
Mucor mucedo [10] = test: Antifungal activity against Mucor mucedo ATCC 7941 at <100 ug/ml at pH 5.6 after 20 h in absence of 10% beef serum
Mucor mucedo [11] = test: Antifungal activity against Mucor mucedo ATCC 7941 at <100 ug/ml at pH 5.6 after 20 h in presence of 10% beef serum
Aspergillus niger [12] = test: Antifungal activity against Aspergillus niger ATCC 1004 at <100 ug/ml at pH 5.6 after 5 days in presence of 10% beef serum; type: functional, organism-based; in short: as §1
Mucor mucedo [13] = test: Antifungal activity against Mucor mucedo ATCC 7941 at <100 ug/ml at pH 7 after 20 h in presence of 10% beef serum
Candida albicans [14] = test: Antifungal activity against Candida albicans ATCC 10231 at <100 ug/ml at pH 7 after 20 h in presence of 10% beef serum
[15] = tested on: Trichophyton mentagrophytes; test: Antifungal activity against Trichophyton mentagrophytes ATCC 9129 at <100 ug/ml at pH 7 after 5 days in absence of 10% beef serum; type: functional, organism-based; in short: as §1
[16] = tested on: Trichophyton mentagrophytes; test: Antifungal activity against Trichophyton mentagrophytes ATCC 9129 at <100 ug/ml at pH 7 after 5 days in presence of 10% beef serum; type: functional, organism-based; in short: as §1
[17] = tested on: Trichophyton mentagrophytes; test: Antifungal activity against Trichophyton mentagrophytes ATCC 9129 at pH 7 after 5 days in presence of 10% beef serum; type: functional; conditions: Trichophyton mentagrophytes, ATCC 9129, 120 h; read-out: MIC; in short: as §1
Aspergillus niger [18] = test: Antifungal activity against Aspergillus niger ATCC 1004 at pH 5.6 after 5 days in presence of 10% beef serum; type: functional; conditions: Aspergillus niger, ATCC 1004, 120 h; read-out: MIC; in short: as §1
Candida albicans [19] = test: Antifungal activity against Candida albicans ATCC 10231 at pH 7 after 5 days in presence of 10% beef serum; type: functional; conditions: Candida albicans, ATCC 10231, 120 h; read-out: MIC
Aspergillus niger [20] = test: Antifungal activity against Aspergillus niger ATCC 1004 at pH 7 after 5 days in presence of 10% beef serum; type: functional; conditions: Aspergillus niger, ATCC 1004, 120 h; read-out: MIC; in short: as §1
Mucor mucedo [21] = test: Antifungal activity against Mucor mucedo ATCC 7941 at pH 5.6 after 20 h in presence of 10% beef serum; conditions: ATCC 7941, 20 h
[22] = tested on: Trichophyton mentagrophytes; test: Antifungal activity against Trichophyton mentagrophytes ATCC 9129 at pH 5.6 after 5 days in absence of 10% beef serum; type: functional; conditions: Trichophyton mentagrophytes, ATCC 9129, 120 h; read-out: MIC; in short: as §1
[23] = tested on: Trichophyton mentagrophytes; test: Antifungal activity against Trichophyton mentagrophytes ATCC 9129 at pH 7 after 5 days in absence of 10% beef serum; type: functional; conditions: Trichophyton mentagrophytes, ATCC 9129, 120 h; read-out: MIC; in short: as §1
Mucor mucedo [24] = test: Antifungal activity against Mucor mucedo ATCC 7941 at pH 7 after 20 h in presence of 10% beef serum; conditions: ATCC 7941, 20 h
Mucor mucedo [25] = test: Antifungal activity against Mucor mucedo ATCC 7941 at pH 5.6 after 5 days in absence of 10% beef serum; type: functional; conditions: Mucor mucedo, ATCC 7941, 120 h; read-out: MIC
Candida albicans [26] = test: Antifungal activity against Candida albicans ATCC 10231 at pH 5.6 after 5 days in presence of 10% beef serum; type: functional; conditions: Candida albicans, ATCC 10231, 120 h; read-out: MIC
Candida albicans [27] = test: Antifungal activity against Candida albicans ATCC 10231 at pH 5.6 after 20 h in absence of 10% beef serum; conditions: ATCC 10231, 20 h
Mucor mucedo [28] = test: Antifungal activity against Mucor mucedo ATCC 7941 at pH 7 after 20 h in absence of 10% beef serum; conditions: ATCC 7941, 20 h
Candida albicans [29] = test: Antifungal activity against Candida albicans ATCC 10231 at pH 7 after 20 h in absence of 10% beef serum; conditions: ATCC 10231, 20 h
Aspergillus niger [30] = test: Antifungal activity against Aspergillus niger ATCC 1004 at pH 5.6 after 5 days in absence of 10% beef serum; type: functional; conditions: Aspergillus niger, ATCC 1004, 120 h; read-out: MIC; in short: as §1
[31] = tested on: Trichophyton mentagrophytes; test: Antifungal activity against Trichophyton mentagrophytes ATCC 9129 at pH 5.6 after 5 days in presence of 10% beef serum; type: functional; conditions: Trichophyton mentagrophytes, ATCC 9129, 120 h; read-out: MIC; in short: as §1
Aspergillus niger [32] = test: Antifungal activity against Aspergillus niger ATCC 1004 at pH 7 after 5 days in absence of 10% beef serum; type: functional; conditions: Aspergillus niger, ATCC 1004, 120 h; read-out: MIC; in short: as §1

Row | SMILES | inhibition [1] | inhibition (Mucor mucedo [2]) | inhibition (Aspergillus niger [3]) | inhibition (Candida albicans [4]) | inhibition [5] | inhibition (Aspergillus niger [6]) | inhibition (Candida albicans [7]) | inhibition (Candida albicans [8]) | inhibition (Aspergillus niger [9]) | inhibition (Mucor mucedo [10]) | inhibition (Mucor mucedo [11]) | inhibition (Aspergillus niger [12]) | inhibition (Mucor mucedo [13]) | inhibition (Candida albicans [14]) | inhibition [15] | inhibition [16] | other results
1 | CCCCCCOC(=O)/C=C/C(=O)OCCCCCC | inactive | inactive | inactive | inactive | inactive | inactive | inactive | inactive | inactive | inactive | inactive | inactive | inactive | inactive | inactive | inactive | –
2 | CCCCCCOC(=O)[C@@H](F)[C@@H](Br)C(=O)OCCCCCC (relative stereo) | inactive | inactive | inactive | inactive | inactive | inactive | inactive | inactive | inactive | inactive | inactive | inactive | inactive | inactive | inactive | inactive | –
3 | COC(=O)[C@H](F)[C@@H](Br)C(=O)OC (relative stereo) | – | – | – | – | – | – | – | – | – | – | – | – | – | – | – | – | MIC [17]: 6 µg/mL; MIC (Aspergillus niger [18]): 14 µg/mL; MIC (Candida albicans [19]): 16 µg/mL; MIC (Aspergillus niger [20]): 40 µg/mL; MIC (Mucor mucedo [21]): 12 µg/mL; MIC [22]: < 1 µg/mL; MIC [23]: 3 µg/mL (≈ 12.3 µM); MIC (Mucor mucedo [24]): 20 µg/mL; MIC (Mucor mucedo [25]): 12 µg/mL (≈ 49.4 µM); MIC (Candida albicans [26]): 8 µg/mL; MIC (Candida albicans [27]): 6 µg/mL (≈ 24.7 µM); MIC (Mucor mucedo [28]): 14 µg/mL (≈ 57.6 µM); MIC (Candida albicans [29]): 16 µg/mL (≈ 65.8 µM); MIC (Aspergillus niger [30]): 12 µg/mL (≈ 49.4 µM); MIC [31]: 3 µg/mL; MIC (Aspergillus niger [32]): 30 µg/mL (≈ 123 µM)
4 | COC(=O)C(Br)C(C)F (stereo not given) | inactive | inactive | inactive | inactive | inactive | inactive | inactive | inactive | inactive | inactive | inactive | inactive | inactive | inactive | inactive | inactive | –
5 | CCCCCCOC(=O)/C=C\C(=O)OCCCCCC | inactive | inactive | inactive | inactive | inactive | inactive | inactive | inactive | inactive | inactive | inactive | inactive | inactive | inactive | inactive | inactive | –
